Measurements reported in ChEMBL document CHEMBL5303300, “EUbOPEN Chemogenomics Library - Multiplex” (2023).
“And” between values parts separate entries of the source, which are not always exact repeats. Identical values can stand only once.

System: Fibroblast
Assay: Multiplex assay against human fibroblast
Type: toxicity, cell-based
Conditions: number of replicates 2
Method in brief: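 Imaging took place on a CQ1 microscope at 37°C and 5% CO2 once compound had been added to live cells stained at seeding with Hoechst33342, BioTracker Green Microtubule Cytoskeleton Dye, MitoTracker Red and Annexin V Alexa Fluor 680. CellPathfinder machine-learning gating classed cells as Hoechst high-intensity objects or normal cells, classed normal cells as having healthy, pyknosed or fragmented nuclei, and classed pyknosed cells as mitotic or apoptotic. Tubulin, mitochondrial-mass and membrane-permeability phenotypes are per cents of the healthy-nucleus cells.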

[1] = 12 h, 1 µM, compound concentration 1 uM
[2] = 12 h, 10 µM, compound concentration 10 uM
[3] = 24 h, 1 µM, compound concentration 1 uM
[4] = 24 h, 10 µM, compound concentration 10 uM
[5] = 48 h, 1 µM, compound concentration 1 uM
[6] = 48 h, 10 µM, compound concentration 10 uM

COc1ccc(CC[C@@H](OC(=O)[C@@H]2CCCCN2C(=O)[C@H](c2cc(OC)c(OC)c(OC)c2)C2CCCCC2)c2cccc(OCCN3CCOCC3)c2)cc1OC
Population Apoptotic (%) [1]: 42% and 47% | Population Fragmented Nuclei (%) [1]: 12% and 11% | Population Healthy Nuclei (%) [1]: 65% and 64% | Population Hoechst High Intensity Objects (%) [1]: 0% | Population Membrane Permeable-Phenotype (%) [1]: 20% | Population Mitochondria Different-Phenotype (%) [1]: 7% and 2% | Population Mitotic Cells (%) [1]: 57% and 52% | Population Normal (%) [1]: 100% and 99% | Population Pyknosed Nuclei (%) [1]: 21% and 23% | Population Tubulin-Different-Phenotype (%) [1]: 81% and 69% | Total Cell Count [1]: 227 and 146 | Population Apoptotic (%) [2]: 51% and 55% | Population Fragmented Nuclei (%) [2]: 14% and 19% | Population Healthy Nuclei (%) [2]: 60% and 59% | Population Hoechst High Intensity Objects (%) [2]: 0% | Population Membrane Permeable-Phenotype (%) [2]: 25% and 21% | Population Mitochondria Different-Phenotype (%) [2]: 14% and 11% | Population Mitotic Cells (%) [2]: 48% and 44% | Population Normal (%) [2]: 99% and 100% | Population Pyknosed Nuclei (%) [2]: 24% and 20% | Population Tubulin-Different-Phenotype (%) [2]: 89% and 84% | Total Cell Count [2]: 188 and 273 | Population Apoptotic (%) [3]: 50% and 59% | Population Fragmented Nuclei (%) [3]: 7% and 20% | Population Healthy Nuclei (%) [3]: 67% and 51% | Population Hoechst High Intensity Objects (%) [3]: 0% | Population Membrane Permeable-Phenotype (%) [3]: 10% and 9% | Population Mitochondria Different-Phenotype (%) [3]: 14% | Population Mitotic Cells (%) [3]: 50% and 40% | Population Normal (%) [3]: 99% and 100% | Population Pyknosed Nuclei (%) [3]: 24% and 28% | Population Tubulin-Different-Phenotype (%) [3]: 74% and 65% | Total Cell Count [3]: 207 and 148 | Population Apoptotic (%) [4]: 66% and 71% | Population Fragmented Nuclei (%) [4]: 14% and 20% | Population Healthy Nuclei (%) [4]: 59% and 56% | Population Hoechst High Intensity Objects (%) [4]: 0% | Population Membrane Permeable-Phenotype (%) [4]: 15% and 6% | Population Mitochondria Different-Phenotype (%) [4]: 24% and 45% | Population Mitotic Cells (%) [4]: 33% and 28% | Population Normal (%) [4]: 99% | Population Pyknosed Nuclei (%) [4]: 26% and 22% | Population Tubulin-Different-Phenotype (%) [4]: 86% and 89% | Total Cell Count [4]: 193 and 253 | Population Apoptotic (%) [5]: 71% and 82% | Population Fragmented Nuclei (%) [5]: 6% and 14% | Population Healthy Nuclei (%) [5]: 77% and 66% | Population Hoechst High Intensity Objects (%) [5]: 0% | Population Membrane Permeable-Phenotype (%) [5]: 8% and 17% | Population Mitochondria Different-Phenotype (%) [5]: 3% and 10% | Population Mitotic Cells (%) [5]: 28% and 17% | Population Normal (%) [5]: 100% and 99% | Population Pyknosed Nuclei (%) [5]: 16% and 18% | Population Tubulin-Different-Phenotype (%) [5]: 61% and 51% | Total Cell Count [5]: 199 and 150 | Population Apoptotic (%) [6]: 85% and 80% | Population Fragmented Nuclei (%) [6]: 22% and 29% | Population Healthy Nuclei (%) [6]: 59% and 55% | Population Hoechst High Intensity Objects (%) [6]: 1% and 0% | Population Membrane Permeable-Phenotype (%) [6]: 20% and 8% | Population Mitochondria Different-Phenotype (%) [6]: 27% and 30% | Population Mitotic Cells (%) [6]: 14% and 20% | Population Normal (%) [6]: 98% and 99% | Population Pyknosed Nuclei (%) [6]: 17% and 15% | Population Tubulin-Different-Phenotype (%) [6]: 91% | Total Cell Count [6]: 195 and 265

O=C1NC(=O)C(c2ccccc2[N+](=O)[O-])=C1Nc1ccc(O)c(Cl)c1
Population Fragmented Nuclei (%) [1]: 10% and 18% | Population Healthy Nuclei (%) [1]: 77% and 65% | Population Hoechst High Intensity Objects (%) [1]: 0% | Population Membrane Permeable-Phenotype (%) [1]: 3% and 7% | Population Mitochondria Different-Phenotype (%) [1]: 1% and 0% | Population Mitotic Cells (%) [1]: 87% and 53% | Population Normal (%) [1]: 100% and 99% | Population Pyknosed Nuclei (%) [1]: 11% and 16% | Population Tubulin-Different-Phenotype (%) [1]: 4% and 9% | Population Apoptotic (%) [2]: 46% and 47% | Population Fragmented Nuclei (%) [2]: 8% and 12% | Population Healthy Nuclei (%) [2]: 82% and 80% | Population Hoechst High Intensity Objects (%) [2]: 0% | Population Membrane Permeable-Phenotype (%) [2]: 1% and 2% | Population Mitochondria Different-Phenotype (%) [2]: 0% and 1% | Population Mitotic Cells (%) [2]: 53% and 52% | Population Normal (%) [2]: 100% | Population Pyknosed Nuclei (%) [2]: 9% and 7% | Population Tubulin-Different-Phenotype (%) [2]: 6% and 5% | Population Apoptotic (%) [3]: 45% and 57% | Population Fragmented Nuclei (%) [3]: 10% and 17% | Population Healthy Nuclei (%) [3]: 84% and 74% | Population Hoechst High Intensity Objects (%) [3]: 0% | Population Membrane Permeable-Phenotype (%) [3]: 2% and 4% | Population Mitochondria Different-Phenotype (%) [3]: 0% and 1% | Population Mitotic Cells (%) [3]: 54% and 42% | Population Normal (%) [3]: 100% | Population Pyknosed Nuclei (%) [3]: 5% and 8% | Population Tubulin-Different-Phenotype (%) [3]: 5% and 7% | Population Apoptotic (%) [4]: 40% and 37% | Population Fragmented Nuclei (%) [4]: 12% and 11% | Population Healthy Nuclei (%) [4]: 81% and 84% | Population Hoechst High Intensity Objects (%) [4]: 0% | Population Membrane Permeable-Phenotype (%) [4]: 2% and 3% | Population Mitochondria Different-Phenotype (%) [4]: 0% and 1% | Population Mitotic Cells (%) [4]: 60% and 62% | Population Normal (%) [4]: 100% | Population Pyknosed Nuclei (%) [4]: 6% and 3% | Population Tubulin-Different-Phenotype (%) [4]: 7% and 2% | Population Apoptotic (%) [5]: 35% and 46% | Population Fragmented Nuclei (%) [5]: 12% and 19% | Population Healthy Nuclei (%) [5]: 81% and 73% | Population Hoechst High Intensity Objects (%) [5]: 0% | Population Membrane Permeable-Phenotype (%) [5]: 1% and 2% | Population Mitochondria Different-Phenotype (%) [5]: 0% | Population Mitotic Cells (%) [5]: 64% and 53% | Population Normal (%) [5]: 100% | Population Pyknosed Nuclei (%) [5]: 6% | Population Tubulin-Different-Phenotype (%) [5]: 3% and 2% | Population Apoptotic (%) [6]: 33% and 75% | Population Fragmented Nuclei (%) [6]: 6% and 11% | Population Healthy Nuclei (%) [6]: 91% and 84% | Population Hoechst High Intensity Objects (%) [6]: 0% | Population Membrane Permeable-Phenotype (%) [6]: 3% and 0% | Population Mitochondria Different-Phenotype (%) [6]: 0% | Population Mitotic Cells (%) [6]: 66% and 25% | Population Normal (%) [6]: 100% | Population Pyknosed Nuclei (%) [6]: 1% and 3% | Population Tubulin-Different-Phenotype (%) [6]: 7% and 1%
